Several values for one entry are separate records, joined by “and”; a condition that tells them apart may be missing. Equal values may be shown once. Read-outs that look alike come from different tables or passages of the source. Blank lines part the entries; values can stand above or below the molecule they belong to.
Key:
[1] = molecular target: LE1/WT1/LE1/WT1 hERG1 channels (L646E) (Homo sapiens, UniProt Q12809, L646E); format: cell-based; conditions: 10 µM PD, mean ± SEM
Summary of the method: (§1)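 Concatenated L646E/WT tetramers: 50 ng cRNA per oocyte, recorded 4–8 d later by two-electrode voltage clamp in pH 7.6 HEPES bath. Activation used 4-s steps, −70 to 50 mV, with Itail at −70 mV Boltzmann-fitted for V0.5act and z. Inactivation used 1 s at 40 mV, then 5 s at 30 to −140 mV; Itail/(Vret−Erev) was Boltzmann-fitted. Fold increase in Itail-max over 1–30 µM was fitted with a logistic equation (EC50, nH).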

[2] = molecular target: LE4 hERG1 channels (L646E) (Homo sapiens, UniProt Q12809, L646E); assay: Two-electrode voltage clamp, concatenated tetramer LE4 in Xenopus oocytes; format: cell-based; conditions: 10 µM PD, mean ± SEM
Summary of the method: as §1

[3] = molecular target: LE1/WT1/LE2 hERG1 channels (L646E) (Homo sapiens, UniProt Q12809, L646E); format: cell-based; conditions: 10 µM PD, mean ± SEM
Summary of the method: as §1

[4] = molecular target: WT hERG1 channels (Homo sapiens, UniProt Q12809); format: cell-based; conditions: for fold increase in Itest (isochronal, 4 s): 10 µM ICA, stated for WT and WT4 together
Summary of the method: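 Oocytes were injected with 10 ng cRNA for single WT subunits and recorded 1–3 d later by two-electrode voltage clamp. Bath (mM): 98 NaCl, 2 KCl, 1 CaCl2, 1 MgCl2, 5 HEPES, pH 7.6. Test compound was diluted from a 20 mM DMSO stock just before use. Itest was taken at the end of 4-s steps (−70 to 50 mV); tails at −70 mV were Boltzmann-fitted for V0.5act and z. Mean ± SEM, n = oocytes.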

[5] = molecular target: LE2/WT2 hERG1 channels (L646E) (Homo sapiens, UniProt Q12809, L646E); assay: Two-electrode voltage clamp, concatenated tetramer LE2/WT2 in Xenopus oocytes; format: cell-based; conditions: 10 µM PD, mean ± SEM
Summary of the method: as §1

[6] = molecular target: WT4 hERG1 channels (Homo sapiens, UniProt Q12809); format: cell-based; conditions: for fold increase in Itest (isochronal, 4 s): 10 µM ICA, stated for WT and WT4 together
Summary of the method: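 WT4 tetramers (50 ng cRNA, 4–8 d) were studied by two-electrode voltage clamp in pH 7.6 bath, 2 mM KCl. Tests used 4-s steps, −70 to 50 mV, with tails at −70 mV and Boltzmann fits (V0.5act). Inactivation: 40 mV prepulse, then 5 s at 30 to −140 mV. Concentration-response of Itest at 20 mV or of Itail-max was fitted logistically (EC50, nH). Some Itail-Vret runs used 20 mM KCl bath.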

[7] = molecular target: LE1/WT3 hERG1 channels (L646E) (Homo sapiens, UniProt Q12809, L646E); assay: Two-electrode voltage clamp, concatenated tetramer LE1/WT3 in Xenopus oocytes; format: cell-based
Summary of the method: as §1

[8] = molecular target: WT3/LE1 hERG1 channels (L646E) (Homo sapiens, UniProt Q12809, L646E); assay: Two-electrode voltage clamp, concatenated tetramer WT3/LE1 in Xenopus oocytes; format: cell-based
Summary of the method: as §1

[9] = molecular target: WT3/FL1 hERG1 channels (F557L) (Homo sapiens, UniProt Q12809, F557L); assay: Two-electrode voltage clamp, concatenated tetramer WT3/FL1 in Xenopus oocytes; format: cell-based; conditions: 30 µM ICA, mean ± SEM
Summary of the method: (§2)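 F557L/WT concatenated tetramers were expressed from 50 ng cRNA and recorded 4–8 d later by two-electrode voltage clamp in pH 7.6 HEPES bath, with and without test compound. V0.5act and z came from Boltzmann fits of tails at −70 mV after 4-s steps. Inactivation: 1 s at 40 mV, then 5 s at 30 to −140 mV, with Itail/(Vret−Erev) fitted. Fold increase in Itest at 20 mV over 1–30 µM was fitted logistically (EC50, nH).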

[10] = Limit of solubility in extracellular solution; format: physicochemical; conditions: extracellular solution pH 7.6, diluted from 20-mM DMSO stock
[11] = molecular target: FL1/WT3 hERG1 channels (F557L) (Homo sapiens, UniProt Q12809, F557L); assay: Two-electrode voltage clamp, concatenated tetramer FL1/WT3 in Xenopus oocytes; format: cell-based; conditions: 30 µM ICA
Summary of the method: as §2

[12] = molecular target: FL1/WT1/FL2 hERG1 channels (F557L) (Homo sapiens, UniProt Q12809, F557L); format: cell-based
Summary of the method: as §2

[13] = molecular target: FL4 hERG1 channels (F557L) (Homo sapiens, UniProt Q12809, F557L); assay: Two-electrode voltage clamp, concatenated tetramer FL4 in Xenopus oocytes; format: cell-based; conditions: 30 µM ICA, mean ± SEM
Summary of the method: as §2

[14] = molecular target: FL2/WT2 hERG1 channels (F557L) (Homo sapiens, UniProt Q12809, F557L); assay: Two-electrode voltage clamp, concatenated tetramer FL2/WT2 in Xenopus oocytes; format: cell-based; conditions: 30 µM ICA, mean ± SEM
Summary of the method: as §2

[15] = molecular target: FL1/WT1/FL1/WT1 hERG1 channels (F557L) (Homo sapiens, UniProt Q12809, F557L); format: cell-based; conditions: 30 µM ICA, mean ± SEM
Summary of the method: as §2

Structure (SMILES): O=C(O)c1ccccc1Nc1ccc(CCc2ccc(Cl)c(Cl)c2)cc1 [PD, 2-(4-[2-(3,4-dichloro-phenyl)-ethyl]-phenylamino)-benzoic acid]
V0.5act (half-point of channel activation) [1]: −32.7 ± 0.8 mV
V0.5inact (V0.5 for C-type inactivation) [1]: −43.3 ± 3.4 mV
z (equivalent charge) for activation [1]: 3.45 ± 0.19
z for inactivation [1]: 1.22 ± 0.07
V0.5act (half-point of channel activation) [2]: −32.6 ± 1.2 mV
V0.5inact (V0.5 for C-type inactivation) [2]: −43.6 ± 2.2 mV
z (equivalent charge) for activation [2]: 3.55 ± 0.25
z for inactivation [2]: 1.52 ± 0.05
V0.5act (half-point of channel activation) [3]: −30.3 ± 1.4 mV
V0.5inact (V0.5 for C-type inactivation) [3]: −47.7 ± 4.0 mV
z (equivalent charge) for activation [3]: 3.55 ± 0.15
z for inactivation [3]: 1.31 ± 0.08
increase in Itest measured at the end of 4-s pulses ([4]; 10 µM PD, WT hERG1): about twofold
V0.5act (half-point of channel activation) ([4]; 10 µM PD, WT hERG1, mean ± SEM): −29.2 ± 14 mV
V0.5inact (V0.5 for C-type inactivation) ([4]; 10 µM PD, WT hERG1, mean ± SEM): −34.7 ± 4.2 mV
z (equivalent charge) for activation ([4]; 10 µM PD, WT hERG1, mean ± SEM): 3.07 ± 0.34
z for inactivation ([4]; 10 µM PD, WT hERG1, mean ± SEM): 1.19 ± 0.09
V0.5act (half-point of channel activation) [5]: −31.3 ± 1.0 mV
V0.5inact (V0.5 for C-type inactivation) [5]: −45.5 ± 2.8 mV
z (equivalent charge) for activation [5]: 3.94 ± 0.12
z for inactivation [5]: 1.19 ± 0.08
increase in Itest measured at the end of 4-s pulses ([6]; 10 µM PD, WT4): about twofold
increase in Itail ([6]; 10 µM PD, WT4, Vret −140 mV after 1-s pulse to 40 mV): 68%
V0.5act (half-point of channel activation) ([6]; 10 µM PD, WT4, mean ± SEM): −26.7 ± 1.0 mV
V0.5inact (V0.5 for C-type inactivation) ([6]; 10 µM PD, WT4, mean ± SEM): −39.4 ± 4.6 mV
z (equivalent charge) for activation ([6]; 10 µM PD, WT4, mean ± SEM): 3.07 ± 0.30
z for inactivation ([6]; 10 µM PD, WT4, mean ± SEM): 1.26 ± 0.17
EC50 [7]: 4.6 µM
V0.5act (half-point of channel activation) ([7]; 10 µM PD, LE1/WT3, mean ± SEM): −30.1 ± 1.6 mV
V0.5inact (V0.5 for C-type inactivation) ([7]; 10 µM PD, LE1/WT3, mean ± SEM): −44.6 ± 2.7 mV
z (equivalent charge) for activation ([7]; 10 µM PD, LE1/WT3, mean ± SEM): 4.20 ± 0.07
z for activation (Figure 6 legend) ([7]; 10 µM PD, LE1/WT3, mean ± SEM): 4.2 ± 0.07
z for inactivation ([7]; 10 µM PD, LE1/WT3, mean ± SEM): 1.24 ± 0.10
nH (Hill coefficient) for fold increase in Itail-max ([7]; PD, LE1/WT3): 1.1
EC50 [8]: 4.8 µM
V0.5act (half-point of channel activation) ([8]; 10 µM PD, WT3/LE1, mean ± SEM): −27.1 ± 1.3 mV and −27.1 ± 1.29 mV
V0.5inact (V0.5 for C-type inactivation) ([8]; 10 µM PD, WT3/LE1, mean ± SEM): −33.5 ± 3.7 mV
z (equivalent charge) for activation ([8]; 10 µM PD, WT3/LE1, mean ± SEM): 3.44 ± 0.16
z for activation (Figure 6 legend) ([8]; 10 µM PD, WT3/LE1, mean ± SEM): 3.44 ± 0.16
z for inactivation ([8]; 10 µM PD, WT3/LE1, mean ± SEM): 1.44 ± 0.19
nH (Hill coefficient) for fold increase in Itail-max ([8]; PD, WT3/LE1): 1.4

limit of solubility [10]: 0.03 mM
Structure (SMILES): O=C(Nc1ccc(Oc2ccccc2)cc1)c1cccc([N+](=O)[O-])c1 [ICA, 3-nitro-N-(4-phenoxyphenyl) benzamide]
V0.5act (half-point of channel activation) [9]: −36.7 ± 1.1 mV
V0.5inact (V0.5 for C-type inactivation) [9]: 49.9 ± 4.0 mV
z (equivalent charge) for activation [9]: 3.57 ± 0.39
z for inactivation [9]: 1.21 ± 0.03
V0.5act (half-point of channel activation) ([11]; mean ± SEM): −34.5 ± 1.5 mV
V0.5inact (V0.5 for C-type inactivation) ([11]; mean ± SEM): 28.5 ± 6.0 mV
z (equivalent charge) for activation ([11]; mean ± SEM): 4.06 ± 0.39
z for inactivation ([11]; mean ± SEM): 0.95 ± 0.13
positive shift in V0.5inact ([11]; n = 4): 70 ± 3 mV
V0.5act (half-point of channel activation) ([12]; 30 µM ICA, mean ± SEM): −19.5 ± 2.9 mV
V0.5inact (V0.5 for C-type inactivation) ([12]; 30 µM ICA, mean ± SEM): −72.5 ± 7.7 mV
z (equivalent charge) for activation ([12]; 30 µM ICA, mean ± SEM): 2.80 ± 0.22
z for inactivation ([12]; 30 µM ICA, mean ± SEM): 0.61 ± 0.05
shift in V0.5inact ([12]; 30 µM ICA, n = 4): 6.6 ± 1.6 mV
nH (Hill coefficient) for increase in Itest at 20 mV ([12]; ICA): 2.0
EC50 ([12]; read-out: EC50 for increase in Itest measured at 20 mV, ICA): 11.8 µM
V0.5act (half-point of channel activation) [13]: −18.7 ± 1.0 mV
V0.5inact (V0.5 for C-type inactivation) [13]: −98.8 ± 7.8 mV
z (equivalent charge) for activation [13]: 3.60 ± 0.15
z for inactivation [13]: 0.69 ± 0.04
V0.5act (half-point of channel activation) [14]: −37.1 ± 0.4 mV
V0.5inact (V0.5 for C-type inactivation) [14]: −22.4 ± 9.3 mV
z (equivalent charge) for activation [14]: 3.88 ± 0.48
z for inactivation [14]: 0.46 ± 0.01
fold increase in Itest (isochronal, 4 s) ([4]; at 20 mV): 20 fold
fold increase in Itest (isochronal, 4 s) ([4]; at −30 mV): 4 fold
fold increase in Itest (isochronal, 4 s) ([6]; at 20 mV): 20 fold
fold increase in Itest (isochronal, 4 s) ([6]; at −30 mV): 4 fold
effect on Itail at potentials more negative than −100 mV ([6]; 30 µM ICA, WT4, bath solution containing 20 mM KCl): did not cause an increase in Itail
V0.5inact (V0.5 for C-type inactivation) ([6]; 30 µM ICA, WT4, mean ± SEM): 57.8 ± 4.1 mV
z for inactivation ([6]; 30 µM ICA, WT4, mean ± SEM): 1.17 ± 0.05
nH (Hill coefficient) for increase in Itest at 20 mV ([6]; ICA, WT4): 1.7
increase in current at Vt of 20 mV, WT4 channels compared with FL1/WT1/FL2 channels ([6]; ICA, ratio WT4 vs FL1/WT1/FL2): ~13 fold
EC50 ([6]; read-out: EC50 for increase in Itest measured at 20 mV, ICA, WT4): 9.1 µM
V0.5act (half-point of channel activation) [15]: −29.6 ± 1.6 mV
V0.5inact (V0.5 for C-type inactivation) [15]: −33.7 ± 16.0 mV
z (equivalent charge) for activation [15]: 3.00 ± 0.25
z for inactivation [15]: 0.56 ± 0.03

From article PMC3971662 (The Journal of General Physiology, 2014)
